Key:
[1] = Binding affinity towards Opioid receptor delta 1 from guinea pig brain using [3H]naltrindole as radioligand
Mu-type opioid receptor [2] = biological target: T1, Mu-type opioid receptor (Homo sapiens, UniProt P35372); assay: Incorporation of [35S]GTP-gamma-S, into CHO membranes expressing human Opioid receptor mu 1; assay type: functional
[3] = biological target: Kappa-type opioid receptor (Cavia porcellus, UniProt P41144); assay: Binding affinity towards Opioid receptor kappa 1 from guinea pig brain using [3H]U-69593 as radioligand
Chain of Kappa-type opioid receptor (Cavia porcellus, UniProt P41144) (P41144 whole entry): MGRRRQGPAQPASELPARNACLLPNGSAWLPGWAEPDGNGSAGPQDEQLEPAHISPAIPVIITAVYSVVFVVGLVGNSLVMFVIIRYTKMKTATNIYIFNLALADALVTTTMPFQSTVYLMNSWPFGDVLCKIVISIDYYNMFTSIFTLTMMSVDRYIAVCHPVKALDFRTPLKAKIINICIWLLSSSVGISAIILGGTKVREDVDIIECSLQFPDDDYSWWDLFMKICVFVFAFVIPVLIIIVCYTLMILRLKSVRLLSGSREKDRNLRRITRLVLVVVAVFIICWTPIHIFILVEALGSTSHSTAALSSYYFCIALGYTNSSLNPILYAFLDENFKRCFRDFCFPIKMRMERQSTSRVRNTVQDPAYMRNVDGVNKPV
Procedure, shortened: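 Uses 1 nM [3H]U69,593 with guinea pig brain membrane protein (500 µg), 12 concentrations, 50 mM Tris-HCl pH 7.5, 60 min at 25 °C. Nonspecific binding with 10 µM naloxone. Filters pre-soaked in 0.1% polyethylenimine; bound label counted.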

[4] = biological target: T2, Kappa-type opioid receptor (Homo sapiens, UniProt P41145); assay: (§1) Incorporation of [35S]GTP-gamma-S, into CHO membranes expressing human Opioid receptor kappa 1; assay type: functional
T2 sequence (P41145 whole entry): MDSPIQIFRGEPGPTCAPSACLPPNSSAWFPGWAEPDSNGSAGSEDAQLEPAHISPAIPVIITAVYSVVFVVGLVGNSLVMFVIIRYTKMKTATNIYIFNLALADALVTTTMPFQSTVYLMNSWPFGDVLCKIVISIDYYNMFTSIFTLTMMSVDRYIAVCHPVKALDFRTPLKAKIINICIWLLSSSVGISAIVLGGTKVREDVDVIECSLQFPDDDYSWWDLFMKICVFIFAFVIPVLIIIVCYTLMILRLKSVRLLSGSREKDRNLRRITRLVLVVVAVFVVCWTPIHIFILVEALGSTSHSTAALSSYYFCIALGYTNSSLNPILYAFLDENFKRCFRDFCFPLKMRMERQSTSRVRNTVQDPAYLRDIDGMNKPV

Mu-type opioid receptor [5] = biological target: T1, Mu-type opioid receptor; assay: Incorporation of [35S]- GTPgammaS into CHO membranes expressing human Opioid receptor mu 1
[6] = biological target: T2, Kappa-type opioid receptor; assay: as §1; assay type: functional; remark: listed apart in the source
Mu-type opioid receptor [7] = biological target: Mu-type opioid receptor (Cavia porcellus, UniProt P97266); assay: Binding affinity towards Opioid receptor mu 1 from guinea pig brain using [3H]DAMGO as radioligand
Chain of Mu-type opioid receptor (Cavia porcellus, UniProt P97266) (P97266 whole entry): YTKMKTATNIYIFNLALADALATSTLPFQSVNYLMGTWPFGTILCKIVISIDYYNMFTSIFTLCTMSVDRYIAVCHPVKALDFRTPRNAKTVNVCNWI

[8] = biological target: Kappa-type opioid receptor (Cavia porcellus) (UniProt P41144); assay: Ratio of binding affinity of Opioid receptor kappa 1 to Opioid receptor mu 1 to Opioid receptor delta 1; kappa:mu:delta = 7:3:1
Chain of Kappa-type opioid receptor (Cavia porcellus) (P41144 whole entry): as the sequence (P41144 whole entry) above

[9] = biological target: Kappa-type opioid receptor (Cavia porcellus) (UniProt P41144); assay: Ratio of binding affinity of Opioid receptor kappa 1 to Opioid receptor mu 1 to Opioid receptor delta 1; kappa:mu:delta = 5:4:1
[10] = biological target: Kappa-type opioid receptor (Cavia porcellus) (UniProt P41144); assay: Ratio of binding affinity of Opioid receptor kappa 1 to Opioid receptor mu 1 to Opioid receptor delta 1; kappa:mu:delta = 11:7:1
[11] = biological target: Kappa-type opioid receptor (Cavia porcellus) (UniProt P41144); assay: Ratio of binding affinity of Opioid receptor kappa 1 to Opioid receptor mu 1 to Opioid receptor delta 1; kappa:mu:delta = 9:5:1
[12] = biological target: Kappa-type opioid receptor (Cavia porcellus) (UniProt P41144); assay: Ratio of binding affinity of Opioid receptor kappa 1 to Opioid receptor mu 1 to Opioid receptor delta 1; kappa:mu:delta = 29:18:1
[13] = biological target: Kappa-type opioid receptor (Cavia porcellus) (UniProt P41144); assay: Ratio of binding affinity of Opioid receptor kappa 1 to Opioid receptor mu 1 to Opioid receptor delta 1; kappa:mu:delta = 150:7:1
[14] = biological target: Kappa-type opioid receptor (Cavia porcellus) (UniProt P41144); assay: Ratio of binding affinity of Opioid receptor kappa 1 to Opioid receptor mu 1 to Opioid receptor delta 1; kappa:mu:delta = 28:12:1
[15] = biological target: Kappa-type opioid receptor (Cavia porcellus) (UniProt P41144); assay: Ratio of binding affinity of Opioid receptor kappa 1 to Opioid receptor mu 1 to Opioid receptor delta 1; kappa:mu:delta = 16:14:1
[16] = biological target: Kappa-type opioid receptor (Cavia porcellus) (UniProt P41144); assay: Ratio of binding affinity of Opioid receptor kappa 1 to Opioid receptor mu 1 to Opioid receptor delta 1; kappa:mu:delta = 47:26:1
[17] = biological target: Kappa-type opioid receptor (Cavia porcellus) (UniProt P41144); assay: Ratio of binding affinity of Opioid receptor kappa 1 to Opioid receptor mu 1 to Opioid receptor delta 1; kappa:mu:delta = 1:1:1

T1 sequence (P35372 whole entry): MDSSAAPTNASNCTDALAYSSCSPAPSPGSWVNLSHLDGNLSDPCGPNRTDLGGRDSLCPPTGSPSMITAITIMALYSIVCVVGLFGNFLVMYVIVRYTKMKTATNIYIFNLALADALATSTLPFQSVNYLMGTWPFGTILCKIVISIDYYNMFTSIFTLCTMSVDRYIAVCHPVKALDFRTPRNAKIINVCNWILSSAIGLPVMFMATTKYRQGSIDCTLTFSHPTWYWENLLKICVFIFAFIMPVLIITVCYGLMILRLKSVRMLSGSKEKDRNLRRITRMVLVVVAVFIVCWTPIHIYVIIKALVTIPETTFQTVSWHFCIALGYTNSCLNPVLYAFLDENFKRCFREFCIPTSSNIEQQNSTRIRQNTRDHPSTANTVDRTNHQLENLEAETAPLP

## C[C@H]1C2Cc3ccc(N4CCCC4)cc3[C@@]1(C)CCN2CC1CC1
[1]
  Ki: 1800 nM

## C[C@H]1C2C(=O)c3ccc(O)cc3[C@@]1(C)CCN2CC1CC1
Mu-type opioid receptor [2]
  Emax: 40%
[3]
  Ki: 1 nM
[4]
  Emax: 80%
Mu-type opioid receptor [5]
  EC50: 21 nM
[6]
  EC50: 3.3 nM

## C[C@H]1C2Cc3ccc(N(C)C)cc3[C@@]1(C)CCN2CC1CC1 (single isomer, unassigned; (-))
[3]
  Ki: 18 nM
Mu-type opioid receptor [7]
  Ki: 46 nM

## C[C@H]1C2Cc3ccc(N(C)C)cc3[C@@]1(C)CCN2CC1CC1 (stereo in doubt; 30)
[1]
  Ki: 1500 nM

## C[C@H]1C2Cc3ccc(NCc4ccccc4)cc3[C@@]1(C)CCN2CC1CC1 (single isomer, unassigned; (-))
[1]
  Ki: 54 nM

## CC[C@@]12CCN(CC3CC3)C(C(=O)c3ccc(Nc4ccccc4)cc31)[C@@H]2C
Mu-type opioid receptor [2]
  Emax: 70%
[3]
  Ki: 2.2 nM
[4]
  Emax: 110%
Mu-type opioid receptor [5]
  EC50: 22 nM
[6]
  EC50: 5.9 nM
Mu-type opioid receptor [7]
  Ki: 10 nM

## C[C@H]1C2Cc3cc4c(cc3[C@@]1(C)CCN2CC1CC1)[nH]c1ccccc14
[3]
  Ki: 9.6 nM

## C[C@@H]1[C@@H]2Cc3ccc(N)cc3[C@]1(C)CCN2CC1CC1
[3]
  Ki: 506 nM
Mu-type opioid receptor [7]
  Ki: 780 nM

## C[C@H]1[C@H]2Cc3ccc(Nc4ccccc4)cc3[C@@]1(C)CCN2CC1CC1 [listing 1 of 2 here]
Mu-type opioid receptor [2]
  Emax: 50%
[4]
  Emax: 120%

## CC[C@@]12CCN(CC3CC3)C(C(=O)c3ccc(N)cc31)[C@@H]2C (stereo in doubt; 44) [listing 1 of 2 here]
[3]
  Ki: 0.34 nM
Mu-type opioid receptor [5]
  EC50: 62 nM
[6]
  EC50: 4.4 nM
Mu-type opioid receptor [7]
  Ki: 7.3 nM

## CC[C@@]12CCN(CC3CC3)C(C(=O)c3ccc(N)cc31)[C@@H]2C (single isomer, unassigned; (-)) [listing 1 of 2 here]
Mu-type opioid receptor [2]
  Emax: 10%
[4]
  Emax: 110%
[8]
  Ratio: 7

## CCNc1ccc2c(c1)[C@@]1(C)CCN(CC3CC3)C(C2)[C@@H]1C
[1]
  Ki: 19 nM

## C[C@H]1[C@H]2Cc3ccc(O)cc3[C@]1(C)CCN2CC1CC1 (stereo in doubt; (-)2) [CYCLAZOCINE]
[6]
  EC50: 1.2 nM

## CC[C@@]12CCN(CC3CC3)C(C(=O)c3ccc(N)cc31)[C@@H]2C (single isomer, unassigned; (+)) [listing 1 of 2 here]
[3]
  Ki: 91 nM
Mu-type opioid receptor [7]
  Ki: 17 nM

## C[C@H]1C2Cc3ccc(N4CCOCC4)cc3[C@@]1(C)CCN2CC1CC1
[1]
  Ki: 2800 nM
[9]
  Ratio: 5

## C[C@H]1[C@H]2Cc3ccc(Nc4ccccc4)cc3[C@@]1(C)CCN2CC1CC1 (stereo in doubt; 10) [listing 1 of 2 here]
[10]
  Ratio: 11

## C[C@H]1C2Cc3ccc(Nc4ccncc4)cc3[C@@]1(C)CCN2CC1CC1
[3]
  Ki: 2.9 nM
Mu-type opioid receptor [7]
  Ki: 18 nM

## COc1ccc(CNc2ccc3c(c2)[C@@]2(C)CCN(CC4CC4)C(C3)[C@@H]2C)cc1
[3]
  Ki: 71 nM
Mu-type opioid receptor [7]
  Ki: 7.8 nM

## CC[C@@]12CCN(CC3CC3)C(C(=O)c3ccc(N)cc31)[C@@H]2C (single isomer, unassigned; (+)) [listing 2 of 2 here]
[11]
  Ratio: 9

## C[C@H]1[C@H]2Cc3ccc(N)cc3[C@@]1(C)CCN2CC1CC1
[1]
  Ki: 12 nM
[4]
  Emax: 80%
[6]
  EC50: 20 nM

## CC[C@@]12CCN(CC3CC3)C(C(=O)c3ccc(O)cc31)[C@@H]2C (single isomer, unassigned; (+)) [ETHYLKETOCYCLAZOCINE]
Mu-type opioid receptor [7]
  Ki: 320 nM

## CC[C@@]12CCN(CC3CC3)C(C(=O)c3ccc(O)cc31)[C@@H]2C (single isomer, unassigned; (-))
Mu-type opioid receptor [2]
  Emax: 70%
[4]
  Emax: 170%

## C[C@H]1[C@H]2Cc3ccc(O)cc3[C@]1(C)CCN2CC1CC1 (stereo in doubt; (-)2)
Mu-type opioid receptor [2]
  Emax: 50%
[4]
  Emax: 100%

## C[C@H]1C2Cc3ccc(N(C)C)cc3[C@@]1(C)CCN2CC1CC1 (single isomer, unassigned; (+))
[3]
  Ki: 3000 nM
Mu-type opioid receptor [7]
  Ki: 50000 nM

## C[C@H]1C2C(=O)c3ccc(N)cc3[C@@]1(C)CCN2CC1CC1
Mu-type opioid receptor [2]
  Emax: 80%
[3]
  Ki: 0.8 nM
[4]
  Emax: 70%
Mu-type opioid receptor [5]
  EC50: 180 nM
[6]
  EC50: 9.7 nM
Mu-type opioid receptor [7]
  Ki: 3.6 nM

## COc1ccc(Nc2ccc3c(c2)[C@@]2(C)CCN(CC4CC4)C(C3)[C@@H]2C)cc1
[3]
  Ki: 0.29 nM
[12]
  Ratio: 29
Mu-type opioid receptor [7]
  Ki: 0.47 nM

## C[C@H]1[C@H]2Cc3ccc(O)cc3[C@]1(C)CCN2CC1CC1 (stereo in doubt)
[4]
  Emax: 90%

## CC[C@@]12CCN(CC3CC3)C(C(=O)c3ccc(N)cc31)[C@@H]2C (stereo in doubt; 44) [listing 2 of 2 here]
Mu-type opioid receptor [2]
  Emax: 60%
[13]
  Ratio: 150
[4]
  Emax: 100%

## C[C@H]1[C@H]2Cc3ccc(Nc4ccccc4)cc3[C@@]1(C)CCN2CC1CC1 (stereo in doubt; (+)12)
[1]
  Ki: 270 nM

## C[C@H]1C2Cc3ccc(Nc4ccccn4)cc3[C@@]1(C)CCN2CC1CC1
[3]
  Ki: 9.2 nM
Mu-type opioid receptor [7]
  Ki: 4.2 nM

## CC[C@@]12CCN(CC3CC3)C(C(=O)c3ccc(O)cc31)[C@@H]2C (single isomer, unassigned; (-)) [ETHYLKETOCYCLAZOCINE]
Mu-type opioid receptor [5]
  EC50: 5.5 nM
Mu-type opioid receptor [7]
  Ki: 0.73 nM

## C[C@H]1C2Cc3ccc(N4CCN(C)CC4)cc3[C@@]1(C)CCN2CC1CC1
[1]
  Ki: 250 nM
[14]
  Ratio: 28

## C[C@H]1[C@H]2Cc3ccc(Nc4ccccc4)cc3[C@@]1(C)CCN2CC1CC1 (stereo in doubt; 10) [listing 2 of 2 here]
[1]
  Ki: 9.4 nM

## CC[C@@]12CCN(CC3CC3)C(C(=O)c3ccc(N)cc31)[C@@H]2C (single isomer, unassigned; (-)) [listing 2 of 2 here]
[3]
  Ki: 1.1 nM
Mu-type opioid receptor [5]
  EC50: 92 nM
[6]
  EC50: 2.8 nM
Mu-type opioid receptor [7]
  Ki: 2.7 nM

## C[C@H]1[C@H]2Cc3ccc(Nc4ccccc4)cc3[C@@]1(C)CCN2CC1CC1 [listing 2 of 2 here]
Mu-type opioid receptor [5]
  EC50: 15 nM
[6]
  EC50: 3.8 nM

## CNc1ccc2c(c1)[C@@]1(C)CCN(CC3CC3)C(C2)[C@@H]1C
[1]
  Ki: 470 nM

## C[C@H]1C2Cc3ccc(NCc4ccccc4)cc3[C@@]1(C)CCN2CC1CC1 (stereo in doubt; 25)
[1]
  Ki: 57 nM

## C[C@H]1C2Cc3ccc(NCc4ccc(Cl)cc4)cc3[C@@]1(C)CCN2CC1CC1
[3]
  Ki: 7.2 nM
Mu-type opioid receptor [7]
  Ki: 8.8 nM

## CC(C)Nc1ccc2c(c1)[C@@]1(C)CCN(CC3CC3)C(C2)[C@@H]1C
[1]
  Ki: 460 nM

## C[C@H]1[C@H]2Cc3ccc(O)cc3[C@@]1(C)CCN2C[C@@H]1CCCO1
[3]
  Ki: 0.073 nM
[4]
  Emax: 70%
[6]
  EC50: 4 nM
Mu-type opioid receptor [7]
  Ki: 0.17 nM

## C[C@H]1C2Cc3ccc(Nc4cccnc4)cc3[C@@]1(C)CCN2CC1CC1
[3]
  Ki: 0.5 nM
[4]
  Emax: 90%
[6]
  EC50: 10 nM
Mu-type opioid receptor [7]
  Ki: 0.64 nM

## Cc1ccc(Nc2ccc3c(c2)[C@@]2(C)CCN(CC4CC4)C(C3)[C@@H]2C)cc1
[10]
  Ratio: 11
[3]
  Ki: 0.57 nM
Mu-type opioid receptor [7]
  Ki: 0.91 nM

## C[C@H]1[C@H]2Cc3ccc(Nc4ccccc4)cc3[C@@]1(C)CCN2C[C@@H]1CCCO1
[3]
  Ki: 2 nM
Mu-type opioid receptor [7]
  Ki: 2.8 nM

## C[C@H]1[C@H]2Cc3ccc(O)cc3[C@]1(C)CCN2CC1CC1 (stereo in doubt) [CYCLAZOCINE]
[6]
  EC50: 1.6 nM

## C[C@H]1C2Cc3ccc(Nc4ccc(C(F)(F)F)cc4)cc3[C@@]1(C)CCN2CC1CC1
[3]
  Ki: 11 nM
[15]
  Ratio: 16
Mu-type opioid receptor [7]
  Ki: 13 nM

## COc1cccc(Nc2ccc3c(c2)[C@@]2(C)CCN(CC4CC4)C(C3)[C@@H]2C)c1
[3]
  Ki: 1 nM
Mu-type opioid receptor [7]
  Ki: 1.8 nM

## C[C@H]1[C@H]2Cc3ccc(N)cc3[C@@]1(C)CCN2C[C@@H]1CCCO1
[3]
  Ki: 7.8 nM
[16]
  Ratio: 47
[4]
  Emax: 330%
[6]
  EC50: 70 nM
Mu-type opioid receptor [7]
  Ki: 14 nM

## C[C@H]1C2Cc3ccc(N)cc3[C@@]1(C)CCN2CC1CC1
[1]
  Ki: 110 nM

## C[C@H]1C2Cc3ccc(N=C(c4ccccc4)c4ccccc4)cc3[C@@]1(C)CCN2CC1CC1
[3]
  Ki: 170 nM
[17]
  Ratio: 1
Mu-type opioid receptor [7]
  Ki: 360 nM
